The source of these data is ChEMBL document CHEMBL1124652, “Resolved 6,7,8,9-tetrahydro-N,N-dimethyl-3H-benz[e]indol-8-amine: central dopamine and serotonin receptor stimulating properties” (J Med Chem, 1989).

Assay [1] concerns the target T1, D(1A) dopamine receptor (Rattus norvegicus, UniProt P18901). As to the kind of experiment: In vitro binding activity against dopamine receptor D1 from homogenized rat brain, using [3H]SCH-23390 as the radioligand. The method in brief:
(§1)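 Rat striatal membranes prepared in 50 mM potassium phosphate pH 7.4 and centrifuged at 25000g. Incubated with 0.2 nM [3H]SCH 23390 (1 mg original tissue) for 60 min at 30 °C, then separated by rapid filtration. Specific binding defined with 1 μM cis-(Z)-flupentixol.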

For assay [2], the system named is Rattus norvegicus. As to the kind of experiment: Effect of compound on 5-Hydroxy tryptamine accumulation upon subcutaneous administration in the corpus striatum of rat brain. Format: functional. The following applies: sc.
Assay [3] deals with Rattus norvegicus. Nature of the assay: Effect of compound on 5-Hydroxy tryptamine accumulation upon subcutaneous administration in the hemisphere of rat brain. Format: functional. The following applies: sc.
Assay [4] has as its system Rattus norvegicus. Nature of the assay: Effect of compound on 5-Hydroxy tryptamine accumulation upon subcutaneous administration in the limbic system of rat brain. The class given is functional. The note with it: sc.
The subject of assay [5] is Rattus norvegicus. Nature of the assay: Effect on Dopa accumulation upon subcutaneous administration in the corpus striatum of rat brain. The class given is functional. The note with it: sc.
The subject of assay [6] is Rattus norvegicus. Nature of the assay: Effect on Dopa accumulation upon subcutaneous administration in the hemispheres of rat brain. The class given is functional. The note with it: sc.
For assay [7], the system named is Rattus norvegicus. As to the kind of experiment: Effect on Dopa accumulation upon subcutaneous administration in the limbic system of rat brain. Format: functional. The following applies: sc.
Assay [8] has as its system Rattus norvegicus. Nature of the assay: Effect on motor activity in rats at a dose of 12.5 uM/Kg. Format: functional.
The subject of assay [9] is Rattus norvegicus. As to the kind of experiment: Effect on Dopa accumulation upon subcutaneous administration in the hemispheres of rat brain (partial response). The class given is functional. The note with it: sc.
The test system of assay [10] is Rattus norvegicus. As to the kind of experiment: Effect on motor activity in rats at a dose of 2 uM/Kg. Format: functional.
The target of assay [11] is T2, 5-hydroxytryptamine receptor 1A (Rattus norvegicus, UniProt P19327).
T2 sequence (P19327 whole entry): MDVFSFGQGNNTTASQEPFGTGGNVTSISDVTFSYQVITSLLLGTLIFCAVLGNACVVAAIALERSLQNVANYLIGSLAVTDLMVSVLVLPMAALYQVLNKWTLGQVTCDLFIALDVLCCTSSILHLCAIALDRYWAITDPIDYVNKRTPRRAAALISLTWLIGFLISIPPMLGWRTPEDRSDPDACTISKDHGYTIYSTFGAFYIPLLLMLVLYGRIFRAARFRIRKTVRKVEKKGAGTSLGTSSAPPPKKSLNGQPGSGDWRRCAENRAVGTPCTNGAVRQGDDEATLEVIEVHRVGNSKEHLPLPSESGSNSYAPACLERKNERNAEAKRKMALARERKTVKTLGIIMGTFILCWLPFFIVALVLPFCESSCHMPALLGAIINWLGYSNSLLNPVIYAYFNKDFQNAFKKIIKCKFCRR
As to the kind of experiment: In vitro binding activity against 5-hydroxytryptamine 1A receptor from homogenized rat brain, using [3H]-8-OH-DPAT as the radioligand. Put shortly:
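Whole rat brain minus brainstem and cerebellum, homogenized in 50 mM Tris pH 8.0 with 120 mM NaCl, 4 mM CaCl2 and 4 mM MgCl2. Membranes preincubated 10 min at 37 °C, then resuspended with 10 μM pargyline. Incubated in triplicate with 1 nM [3H]-8-OH-DPAT (0.1% ascorbic acid) for 15 min at 37 °C, then filtered. Nonspecific binding defined with 10 μM 5-HT. IC50 from semilog linear regression.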

The target in assay [12] is T3, D(2) dopamine receptor (Rattus norvegicus, UniProt P61169). As to the kind of experiment: In vitro binding activity against dopamine receptor D2 from homogenized rat brain, using [3H]spiperone as the radioligand. The method in brief: (§2)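 Rat striatal membranes in 50 mM potassium phosphate buffer (pH 7.4 at 25 °C), pellets homogenized in 1300 volumes. Incubated with 0.5 nM [3H]spiperone (3 mg original tissue) for 10 min at 37 °C, then terminated by rapid vacuum filtration and counted by liquid scintillation. Nonspecific binding defined with 10 μM 6,7-ADTN; specific binding 70-80% of total.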
T3 sequence (P61169 whole entry): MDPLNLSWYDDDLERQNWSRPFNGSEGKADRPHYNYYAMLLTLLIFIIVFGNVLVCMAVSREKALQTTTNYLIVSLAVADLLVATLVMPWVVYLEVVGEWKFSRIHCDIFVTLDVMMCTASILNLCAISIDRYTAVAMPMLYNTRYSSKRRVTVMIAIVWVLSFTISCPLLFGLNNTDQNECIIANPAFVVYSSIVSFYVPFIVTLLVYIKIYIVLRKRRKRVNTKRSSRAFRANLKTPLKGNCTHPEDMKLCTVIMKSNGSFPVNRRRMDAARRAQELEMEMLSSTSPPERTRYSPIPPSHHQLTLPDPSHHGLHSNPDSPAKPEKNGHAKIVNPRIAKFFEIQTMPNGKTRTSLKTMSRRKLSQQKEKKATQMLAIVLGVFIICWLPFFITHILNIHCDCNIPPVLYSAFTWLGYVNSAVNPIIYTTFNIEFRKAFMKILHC

Assay [13] addresses T1, D(1A) dopamine receptor. Nature of the assay: In vitro binding activity against Dopamine receptor D1 from homogenized rat brain, using [3H]SCH-23390 as the radioligand. The method in brief: as §1
The species entered for assay [14] is Rattus norvegicus. As to the kind of experiment: […]. The following applies: Striatum. The class given is functional, organism-based.
Assay [15] deals with Rattus norvegicus. As to the kind of experiment: Effect on Dopa accumulation upon subcutaneous administration in the limbic system of rat brain; I - inactive at highest dose (50 umol/kg). The class given is functional, organism-based.
Assay [16] concerns Rattus norvegicus. Nature of the assay: Effect of compound on 5-Hydroxy transaminase accumulation upon subcutaneous administration in the hemisphere of rat brain. The class given is functional. The following applies: sc. Put shortly: (§3)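 Male Sprague-Dawley rats (200-300 g) were dosed subcutaneously at 5 mL/kg with neutral-pH solutions. Dose-response curves used four to six dose levels (n = 4) per substance and per brain area, up to 50 μmol/kg. 5-HTP was measured in dissected brain regions by HPLC with electrochemical detection, and ED50 values were derived from the curves.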

The test system of assay [17] is Rattus norvegicus. Nature of the assay: Effect of compound on 5-Hydroxy transaminase accumulation upon subcutaneous administration in the limbic system of rat brain. The class given is functional. The following applies: sc. Put shortly: as §3
Assay [18] relates to Rattus norvegicus. As to the kind of experiment: Effect on Dopa accumulation upon subcutaneous administration in the hemispheres of rat brain; I - inactive at highest dose (50 umol/kg). Format: functional, organism-based.
For assay [19], the system named is Rattus norvegicus. As to the kind of experiment: Effect of compound on 5-Hydroxy transaminase accumulation upon subcutaneous administration in the corpus striatum of rat brain. The note with it: sc. Format: functional. Put shortly: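 Male Sprague-Dawley rats (200-300 g) received the compound subcutaneously at 5 mL/kg in neutral-pH solution, at four to six dose levels up to 50 μmol/kg (n = 4 per dose). 5-HTP in the corpus striatum was measured by HPLC with electrochemical detection. A separate dose-response curve per substance and brain area gave ED50 values.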

Assay [20] has as its system Rattus norvegicus. As to the kind of experiment: Effect of compound on 5-Hydroxy tryptamine accumulation upon subcutaneous administration in the hemisphere of rat brain (partial response). The note with it: sc. The class given is functional.
Assay [21] has as its system Rattus norvegicus. Nature of the assay: Effect on motor activity in rats at a dose of 4 uM/Kg. Format: functional.
Assay [22] deals with Rattus norvegicus. As to the kind of experiment: Effect of compound on 5-Hydroxy transaminase accumulation upon subcutaneous administration in the limbic system of rat brain; I - inactive at highest dose (50 umol/kg). Format: functional, organism-based.
In assay [23] the test system is Rattus norvegicus. As to the kind of experiment: Effect of compound on 5-Hydroxy transaminase accumulation upon subcutaneous administration in the corpus striatum of rat brain; I - inactive at highest dose (50 umol/kg). Format: functional, organism-based.
Assay [24] relates to Rattus norvegicus. Nature of the assay: Effect of compound on 5-Hydroxy transaminase accumulation upon subcutaneous administration in the hemisphere of rat brain; I - inactive at highest dose (50 umol/kg). The class given is functional, organism-based.
The target of assay [25] is T3, D(2) dopamine receptor. Nature of the assay: In vitro binding activity against Dopamine receptor D2 from homogenized rat brain, using [3H]spiperone as the radioligand. The method in brief: as §2
Assay [26] concerns the target T1, D(1A) dopamine receptor. Nature of the assay: In vitro binding activity against dopamine D1 receptor from homogenized rat brain, using [3H]SCH-23390 as the radioligand. Put shortly: as §1

The structures appear in SMILES notation. The source made the active and inactive calls. No cut-off for these calls is given here.

T1 sequence (P18901 whole entry): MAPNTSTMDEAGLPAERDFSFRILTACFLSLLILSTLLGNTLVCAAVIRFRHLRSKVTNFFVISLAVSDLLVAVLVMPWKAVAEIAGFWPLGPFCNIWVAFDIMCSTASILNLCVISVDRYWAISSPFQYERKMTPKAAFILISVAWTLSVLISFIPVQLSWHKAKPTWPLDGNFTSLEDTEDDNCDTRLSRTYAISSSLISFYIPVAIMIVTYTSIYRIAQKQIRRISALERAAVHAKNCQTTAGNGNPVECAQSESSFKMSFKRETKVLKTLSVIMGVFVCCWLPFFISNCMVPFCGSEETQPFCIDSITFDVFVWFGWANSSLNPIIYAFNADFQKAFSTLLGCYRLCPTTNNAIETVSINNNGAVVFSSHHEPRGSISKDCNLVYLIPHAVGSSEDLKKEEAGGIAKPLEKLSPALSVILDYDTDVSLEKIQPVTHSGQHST

As usually defined, the IC50 is the concentration that inhibits the measured activity by half. Read a high IC50 as weaker potency. One may read the ED50 as the dose that gives a 50% effect, or the effect in half of the subjects. In turn, `CN(C)[C@H]1CCc2ccc3[nH]ccc3c2C1` came in with an IC50 at D(1A) dopamine receptor [1] of 29.2 µM. Further, the ED50 with Rattus norvegicus [2] worked out at 3.7 µmol/kg; with Rattus norvegicus [3] it was 3.7 µmol/kg; in the assay with Rattus norvegicus [4], 3.7 µmol/kg; with Rattus norvegicus [5], 8 µmol/kg; in the assay with Rattus norvegicus [6], 10 µmol/kg; in the assay on Rattus norvegicus [7], 4.2 µmol/kg. Besides, the Motor activity with Rattus norvegicus [8] is listed as 22 accumulated counts 30min-1.

On D(1A) dopamine receptor [1], `CN(C)[C@@H]1CCc2ccc3[nH]ccc3c2C1` displayed an IC50 of 20.4 µM. Moreover, the ED50 in the assay with Rattus norvegicus [2] is 0.1 µmol/kg; in the assay with Rattus norvegicus [3], 0.4 µmol/kg; with Rattus norvegicus [4], 0.4 µmol/kg; with Rattus norvegicus [5], 0.4 µmol/kg; in the assay with Rattus norvegicus [9], 2 µmol/kg; in the assay on Rattus norvegicus [7], 0.3 µmol/kg. Also, in the assay on Rattus norvegicus [10], the Motor activity is given as 130 accumulated counts 30min-1.

In the case of `CCN(CC)C(=O)N[C@H]1C[C@@H]2c3cccc4[nH]cc(c34)C[C@H]2N(C)C1` [TERGURIDE], the IC50 in assay [11] stood at 0.025 µM; at D(2) dopamine receptor [12] it was 0.004 µM; at D(1A) dopamine receptor [13] it was 0.069 µM.

As to `CCCN(CCC)[C@@H]1CCc2cccc(O)c2C1`, the ED50 result in the assay listed under Rattus norvegicus [14], with Rattus norvegicus [15] and with Rattus norvegicus [18] was “inactive” each time. In addition, the ED50 in the assay on Rattus norvegicus [16] came to 0.05 µmol/kg; with Rattus norvegicus [17], 0.036 µmol/kg; in the assay with Rattus norvegicus [19], 0.047 µmol/kg.

In turn, `CN(C)C1CCc2ccc3[nH]ccc3c2C1` (racemic) displayed an IC50 on D(1A) dopamine receptor [1] of 19.7 µM. The 50% effective dose (ED50) in the assay on Rattus norvegicus [2] is 0.2 µmol/kg; in the assay with Rattus norvegicus [20], 0.4 µmol/kg; with Rattus norvegicus [4], 0.3 µmol/kg; in the assay on Rattus norvegicus [5] it was 0.4 µmol/kg; in the assay on Rattus norvegicus [9], 4 µmol/kg; with Rattus norvegicus [7], 0.3 µmol/kg. Also, in the assay on Rattus norvegicus [21], the Motor activity is 90 accumulated counts 30min-1.

Turning to `CCCN(CCC)[C@@H]1CCc2ccc(O)cc2C1`, the ED50 result in the assay on Rattus norvegicus [22], with Rattus norvegicus [23], in the assay with Rattus norvegicus [24] and in the assay on Rattus norvegicus [18] was “inactive” in each case. The ED50 was determined as 0.011 µmol/kg in the assay with Rattus norvegicus [5] and 0.0095 µmol/kg in the assay with Rattus norvegicus [7].

Take `CCCN(CCC)[C@H]1CCc2cccc(O)c2C1`: the ED50 result in the assay listed under Rattus norvegicus [14], in the assay on Rattus norvegicus [15] and with Rattus norvegicus [18] was “inactive” each time. In addition, the ED50 in the assay with Rattus norvegicus [16] is 0.077 µmol/kg; in the assay with Rattus norvegicus [17] it was 0.061 µmol/kg; in the assay on Rattus norvegicus [19] it was 0.065 µmol/kg.

As for `CCCN(CCC)C1CCc2cccc(O)c2C1` (racemic) [8-OH-DPAT], the IC50 at D(2) dopamine receptor [25] is 5.76 µM; at D(1A) dopamine receptor [26], over 100 µM.
